The list is not random: actives were taken first. Their share in the collection is about 3.1%.
MEKK3 PB1 HTS = modulators of MEKK3-MEK5 PB1 binding, primary screen, biochemical, wildtype MEKK3, multiplex bead flow cytometry, Alexa488-MEK5. actives 1.4% (n = 290,000). Mitogen-activated protein kinase kinase kinase 3 (Homo sapiens), Q99759. binding response (% of control), % at 10 µM. AID 1529, 2009. bead-based flow cytometry, Alexa488-MEK5 binding to MEKK3; actives lie on both sides; 0 = blocked by unlabeled MEK5, 100 = vehicle;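 active = binding response more than 3 SD above or below the average of its plate-row segment, actives on both sides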;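 note: Alexa488 bead fluorescence after subtracting the streptavidin-only scavenger bead signal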
Target sequence (Q99759 whole entry, looked up): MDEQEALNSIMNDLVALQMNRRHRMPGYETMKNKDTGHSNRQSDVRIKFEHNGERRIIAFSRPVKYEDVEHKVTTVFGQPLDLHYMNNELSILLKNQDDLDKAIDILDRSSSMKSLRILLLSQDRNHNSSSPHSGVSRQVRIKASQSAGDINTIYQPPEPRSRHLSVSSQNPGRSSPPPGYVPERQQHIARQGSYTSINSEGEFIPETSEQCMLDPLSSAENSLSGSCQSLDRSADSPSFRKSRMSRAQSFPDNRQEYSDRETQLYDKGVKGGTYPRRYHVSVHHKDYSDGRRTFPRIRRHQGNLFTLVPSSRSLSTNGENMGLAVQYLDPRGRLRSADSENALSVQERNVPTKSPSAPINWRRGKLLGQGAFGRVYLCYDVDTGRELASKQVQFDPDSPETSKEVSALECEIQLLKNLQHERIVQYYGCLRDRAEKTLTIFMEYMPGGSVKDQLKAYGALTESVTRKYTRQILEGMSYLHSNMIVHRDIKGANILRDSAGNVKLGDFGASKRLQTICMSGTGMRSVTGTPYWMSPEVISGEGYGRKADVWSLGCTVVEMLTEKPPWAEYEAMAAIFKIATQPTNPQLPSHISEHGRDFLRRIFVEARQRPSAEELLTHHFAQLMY
Apaf-1 inh = inhibitors of human Apaf-1 apoptosome, primary screen, biochemical, DEVD-Rh110 fluorescence, uHTS. Apoptotic protease-activating factor 1 (Homo sapiens), O14727. reconstituted apoptosome caspase-3 activity. inhibition, % at 20 µM. actives 0.71% (n = 330,000); active = inhibition of at least 40% at 20 µM;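 note: plate controls were DMSO wells for no effect and DEVD-CHO caspase inhibitor wells for full effect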
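Assay system: Apoptosome proteins | Medium: pH 7.5 Hepes buffer with CHAPS, BSA, DTT | Also added: Cytochrome c and DEVD-Rh110 substrate | Times: 30 min plus 50 min, RT | Detection: Rhodamine 110 fluorescence at Ex 480/Em 540 nm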
MEKK2wt PB1 HTS = modulators of MEK5 binding to wildtype MEKK2, primary screen, biochemical, multiplex bead flow cytometry, Alexa488-MEK5; Alexa488-MEK5 binding to MEKK2 WT; actives lie on both sides; binding response (% of control), % at 10 µM; actives 1.1% (n = 290,000); in the data active = binding response below about 67% or above about 130%
PREPL inh = PREPL enzyme inhibitors, primary screen, biochemical, fluorescence polarization | recombinant PREPL, fluorescence polarization activity-based probe | inhibition, % at 5.96 µM | actives 0.68% (n = 320,000); in the data active = inhibition above about 43%;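 note: 0% = enzyme with DMSO and 100% = wells lacking enzyme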
UBC13 inh = UBC13 polyubiquitin chain formation inhibitors, primary screen, biochemical, TR-FRET, uHTS | AID 485273, 2010 | Ubiquitin-conjugating enzyme E2 N (Homo sapiens), P61088 | inhibition, % at 20 µM | actives 0.47% (n = 330,000); in the data active = inhibition above about 45%, passing the limit was not always enough
MEKK2mut PB1 HTS = MEK5 binding signal on mutant MEKK2 PB1, primary screen, biochemical, multiplex bead flow cytometry, Alexa488-MEK5. percent response, % at 10 µM. Alexa488-MEK5 binding to MEKK2 mutant. AID 1530, 2009. actives 0.35% (n = 290,000); in the data active = percent response above about 24%, passing the limit was not always enough
MEKK2wt confirm = modulators of MEK5 binding to wildtype MEKK2, confirmation, biochemical, single concentration, multiplex bead flow cytometry | shares compounds with MEKK3 PB1 HTS | Alexa488-MEK5 binding to MEKK2 WT; actives lie on both sides | binding response (% of control), % at 10 µM | actives 2.4% (n = 5,900) | AID 1892, 2009; in the data active = binding response below about 16% or above about 210%; inactive = in between
MEKK2mut confirm = mutant MEKK2 PB1-MEK5 binding signal retest – biochemical, single concentration, multiplex bead flow cytometry, confirmation. shares compounds with MEKK3 PB1 HTS. Alexa488-MEK5 binding to MEKK2 mutant. percent response, % at 10 µM. actives 2% (n = 5,900); in the data active = percent response mostly above about 71%, no sharp cut-off; inactive = mostly below about 38%;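 note: higher means compound restores mutant binding toward wildtype level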
MEKK3 confirm = MEKK3 wild-type PB1 binding to MEK5, inhibitors, confirmation, biochemical, bead multiplex flow cytometry, single concentration, wildtype | shares compounds with MEKK3 PB1 HTS | Alexa488-MEK5 binding to MEKK3; active compounds read low | binding response (% of control), % at 10 µM | actives 1.8% (n = 5,900) | AID 1894, 2009;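 active = binding response below 72% of control, or above a set upper limit, though filed actives all read lower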;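 note: 100% = DMSO only wells and 0% = binding blocked by excess unlabeled MEK5; lower values mean stronger disruption of MEK5 binding to MEKK3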
Starred values were filed as active, the others as inactive; . = not tested or not shown; ! = not confirmed by another sample; [ ] = another dose, or the depositor's remark.

SMILES	MEKK3 PB1 HTS	Apaf-1 inh	MEKK2wt PB1 HTS	PREPL inh	UBC13 inh	MEKK2mut PB1 HTS	MEKK2wt confirm	MEKK2mut confirm	MEKK3 confirm
Nc1ccc2ccc3cccc[n+]3c2c1	98	1	109	38	-150	3	.	.	.
COc1ccc(CNCCc2cccc(F)c2)c2ccccc12	113	8	151*	.	6	16	117	10	103
O=C(Nc1cccc(Cl)c1)OC1CN2CCC1CC2 (centres undefined)	110	-1	147*	-3	5	27	125	8	98
CS(=O)(=O)Nc1ccc(Cc2noc(-c3ccc4[nH]cc(CCN)c4c3)n2)cc1	107	10	156*!	-18	36	11	131	11	99
Cc1ccc(-n2c(CNCc3ccc(F)cc3)nc3ccccc3c2=O)cc1	102	-4	102	.	2	3	.	.	.
Fc1ccc(C(OCCN2CCN(CCCc3ccccc3)CC2)c2ccc(F)cc2)cc1	112	56*	235*	-27	49*	26*	187	41	109
CCCCOCCCn1c(N)c(C(=O)OC(C)COC)c2nc3ccccc3nc21 (centres undefined)	101	0	101	2	14	2	.	.	.
Cn1cccc1/C=C1/C(=O)NC(=S)N(Cc2ccc(F)cc2)C1=O	88	17	56*[inhibitor]	20	-1	-19	98	0	98
CN(C(=O)Oc1ccc([N+](=O)[O-])cc1)c1ccccc1	73*[inhibitor]	2	95	0	-6	-1	97	-4	101
CCc1ccc(NP(=O)(Oc2ccccc2F)Oc2ccccc2F)cc1	1.0*[inhibitor]	24	-3.0*[inhibitor]	-3	-5	-27	100	-7	102
O=C1NC(=O)N(C2CCCCC2)C(=O)C1C1c2ccccc2C(=O)N1Cc1ccccc1 (centres undefined)	76*[inhibitor]	0	87	0	-7	-12	108	4	106
COC1=CC(=O)[C@]2(C=C1OC)OC[C@@H]1Oc3c(ccc4c3C=CC(C)(C)O4)C(=O)[C@@H]12	.	2	.	7	0	.	.	.	.
COc1cc(CNCCc2c[nH]c3ccccc23)cc(OC)c1	101	-4	111	-55	9	7	.	.	.
Clc1ccc(C(Cn2ccnc2)OCc2csc3c(Cl)cccc23)c(Cl)c1 (centres undefined)	.	40	.	30	44	.	.	.	.
CCN1C[C@]2(COC)CC[C@H](OC)[C@@]34C1[C@]1(OCO[C@@]15C[C@H](OC)[C@H]1C[C@@H]3[C@@H]5[C@H]1OC)[C@@H](O)[C@H]24	.	7	.	-10	-15	.	.	.	.
COc1cc2c3cc1Oc1cc(ccc1O)C[C@@H]1c4c(cc(OC)c(O)c4Oc4ccc(cc4)C[C@H]3N(C)CC2)CCN1C	107	20	134*	40	22	10	118	8	97
COCCN(C(=O)COC(=O)Cc1ccccc1)c1c(N)n(Cc2ccccc2)c(=O)[nH]c1=O	.	4	.	12	5	.	.	.	.
Cn1cccc1/C=C1/C(=O)NC(=O)N(Cc2ccc(F)cc2)C1=O	101	-10	93	-7	4	0	.	.	.
NCCCC(=O)OC1N=C(c2ccccc2Cl)c2cc(Br)ccc2NC1=O (centres undefined)	105	-3	108	5	17	8	.	.	.
COc1ccc(-n2c(O)c(C(C)=NCCc3c[nH]c4ccccc34)c(=O)[nH]c2=O)cc1	105	1	102	20	-12	5	.	.	.
N/C(=N\[N+](=O)[O-])N1CCN(C(=O)OC2CCCC2)CC1	105	5	105	9	5	5	.	.	.
CN(C)CCN=Cc1c(O)n(-c2cccc(C(F)(F)F)c2)c(=O)[nH]c1=O	2.0*[inhibitor]	-2	-2.0*[inhibitor]	14	3	-20	98	4	101
CC1(C)CC(=O)C2=C(C1)NC(=O)C21C(C(=O)OC(C)(C)C)=C(N)Oc2ccc(Br)cc21 (centres undefined)	102	-14	101	9	2	3	.	.	.
O=C1NC(=O)C(CCc2ccncc2)(CCc2ccncc2)C(=O)N1C1CCCCC1	94	1	87	-3	4	-14	.	.	.
FC(F)(F)c1ccc2c(c1)N(CCCN1CCN(CCCl)CC1)c1ccccc1S2	101	13	173*	35	30	24*	155	25	105
NCCc1c[nH]c2ccc(F)cc12	98	-5	102	-4	7	3	.	.	.
